{"source": "paper PMC11904594", "about": "(Current Research in Microbial Sciences, 2025)", "key": {"[1]": {"test_system": "P. aeruginosa ATCC 27,853", "assay": "MIC, broth microdilution", "format": "cell-based, Pseudomonas aeruginosa", "conditions": "MHB II, 10^6 CFU/ml, 37 °C, 24 h, triplicate", "how_it_was_run": "(§1)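 Broth microdilution per CLSI. Strains were freshly plated on LB agar from glycerol stocks; the colistin-resistant lpxD mutant was plated on LB with 10 µg/ml colistin. Inoculum was 10^6 CFU/ml in Mueller Hinton broth II with two-fold dilutions of test compound from 100 to 0.10 µg/ml, incubated at 37 °C for 24 h. MIC was the lowest concentration with no growth.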"}, "[2]": {"test_system": "P. aeruginosa (ST175–1)", "assay": "MIC, broth microdilution", "format": "cell-based, Pseudomonas aeruginosa", "conditions": "MHB II, 10^6 CFU/ml, 37 °C, 24 h, triplicate", "how_it_was_run": "as §1"}, "[3]": {"test_system": "A. baumannii IB010", "assay": "MIC, broth microdilution", "format": "cell-based, Acinetobacter baumannii", "conditions": "MHB II, 10^6 CFU/ml, 37 °C, 24 h, triplicate", "how_it_was_run": "as §1"}, "[4]": {"test_system": "A. baumannii Ab-1", "assay": "Minimum bactericidal concentration", "format": "cell-based, Acinetobacter baumannii", "conditions": "lowest concentration reducing at least 99.9 % of growth, plated on LB, 37 °C, 24 h, triplicate"}, "[5]": {"test_system": "A. baumannii Ab-1", "assay": "Inhibition of biofilm formation", "format": "cell-based, Acinetobacter baumannii", "conditions": "¼ MIC", "how_it_was_run": "(§2)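 Medium was discarded, wells washed with PBS, and biofilm stained with 1 % crystal violet for 15 min at room temperature. After two PBS washes, stain was eluted in 70 % ethanol and read at 595 nm. SBF = (OD595 − OD595 […])/OD600: weak ≤0.5, moderate 0.5–1, strong >1. Triplicate; Kruskal-Wallis with Dunn's test.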"}, "[6]": {"test_system": "K. pneumoniae ATCC 43,816", "assay": "Inhibition of biofilm formation", "format": "cell-based, Klebsiella pneumoniae", "conditions": "¼ MIC", "how_it_was_run": "as §2"}, "[7]": {"test_system": "E. coli ATCC 25,922", "assay": "Minimum bactericidal concentration", "format": "cell-based, Escherichia coli", "conditions": "lowest concentration reducing at least 99.9 % of growth, plated on LB, 37 °C, 24 h, triplicate"}, "[8]": {"test_system": "P. aeruginosa ATCC 27,853", "assay": "Minimum bactericidal concentration", "format": "cell-based, Pseudomonas aeruginosa", "conditions": "lowest concentration reducing at least 99.9 % of growth, plated on LB, 37 °C, 24 h, triplicate"}, "[9]": {"test_system": "E. coli ESBL 1057.1", "assay": "MIC, broth microdilution", "format": "cell-based, Escherichia coli", "conditions": "MHB II, 10^6 CFU/ml, 37 °C, 24 h, triplicate", "how_it_was_run": "as §1"}, "[10]": {"test_system": "A. baumannii ATCC 19,606", "assay": "MIC, broth microdilution", "format": "cell-based, Acinetobacter baumannii", "conditions": "MHB II, 10^6 CFU/ml, 37 °C, 24 h, triplicate", "how_it_was_run": "as §1"}, "[11]": {"test_system": "K. pneumoniae ATCC 43,816", "assay": "Minimum bactericidal concentration", "format": "cell-based, Klebsiella pneumoniae", "conditions": "lowest concentration reducing at least 99.9 % of growth, plated on LB, 37 °C, 24 h, triplicate"}, "[12]": {"test_system": "S. aureus MRSA USA 300", "assay": "MIC, broth microdilution", "format": "cell-based, Staphylococcus aureus", "conditions": "MHB II, 10^6 CFU/ml, 37 °C, 24 h, triplicate", "how_it_was_run": "as §1"}, "[13]": {"test_system": "P. aeruginosa ST175–1", "assay": "Inhibition of biofilm formation", "format": "cell-based, Pseudomonas aeruginosa", "conditions": "¼ MIC", "how_it_was_run": "as §2"}, "[14]": {"test_system": "A. baumannii IB010", "assay": "Minimum bactericidal concentration", "format": "cell-based, Acinetobacter baumannii", "conditions": "lowest concentration reducing at least 99.9 % of growth, plated on LB, 37 °C, 24 h, triplicate"}, "[15]": {"test_system": "S. aureus ATCC 29,213", "assay": "Minimum bactericidal concentration", "format": "cell-based, Staphylococcus aureus", "conditions": "lowest concentration reducing at least 99.9 % of growth, plated on LB, 37 °C, 24 h, triplicate"}, "[16]": {"test_system": "E. coli ATCC 25,922", "assay": "MIC, broth microdilution", "format": "cell-based, Escherichia coli", "conditions": "MHB II, 10^6 CFU/ml, 37 °C, 24 h, triplicate", "how_it_was_run": "as §1"}, "[17]": {"test_system": "A. baumannii ATCC 19,606", "assay": "Inhibition of biofilm formation", "format": "cell-based, Acinetobacter baumannii", "conditions": "¼ MIC", "how_it_was_run": "as §2"}, "[18]": {"test_system": "K. pneumoniae CG258", "assay": "Time-kill assay", "format": "cell-based, Klebsiella pneumoniae", "conditions": "peptide at 2× MIC", "how_it_was_run": "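Broth without compound was the growth control. Samples taken at 0, 3, 6 and 24 h were diluted and plated on MH II agar for CFU counts. Each curve was run at least in duplicate.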"}, "[19]": {"test_system": "E. coli ATCC 25,922", "assay": "Inhibition of biofilm formation", "format": "cell-based, Escherichia coli", "conditions": "¼ MIC", "how_it_was_run": "as §2"}, "[20]": {"test_system": "K. pneumoniae CG258", "assay": "MIC, broth microdilution", "format": "cell-based, Klebsiella pneumoniae", "conditions": "MHB II, 10^6 CFU/ml, 37 °C, 24 h, triplicate", "how_it_was_run": "as §1"}, "[21]": {"assay": "Stability in human serum", "format": "in vitro ADME", "conditions": "25 % (v/v)", "how_it_was_run": "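Test compound was added to RPMI with human serum pre-equilibrated at 37 °C, giving 333.33 µM final compound and 25 % (v/v) final serum. Mixtures were stirred at 37 °C for 10, 30, 45 or 60 min. Proteins were precipitated with 96 % ethanol, cooled at 4 °C for 15 min and spun at 14,000 g. Supernatants were run on C18 RP-HPLC (TFA/CH3CN gradient, 220 nm); degradation was taken from loss of native peak area. Duplicate.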"}, "[22]": {"test_system": "A. baumannii ATCC 19,606", "assay": "Minimum bactericidal concentration", "format": "cell-based, Acinetobacter baumannii", "conditions": "lowest concentration reducing at least 99.9 % of growth, plated on LB, 37 °C, 24 h, triplicate"}, "[23]": {"test_system": "P. aeruginosa (ST175–1)", "assay": "Minimum bactericidal concentration", "format": "cell-based, Pseudomonas aeruginosa", "conditions": "lowest concentration reducing at least 99.9 % of growth, plated on LB, 37 °C, 24 h, triplicate"}, "[24]": {"test_system": "K. pneumoniae CG258", "assay": "Minimum bactericidal concentration", "format": "cell-based, Klebsiella pneumoniae", "conditions": "lowest concentration reducing at least 99.9 % of growth, plated on LB, 37 °C, 24 h, triplicate"}, "[25]": {"test_system": "K. pneumoniae ATCC 43,816", "assay": "MIC, broth microdilution", "format": "cell-based, Klebsiella pneumoniae", "conditions": "MHB II, 10^6 CFU/ml, 37 °C, 24 h, triplicate", "how_it_was_run": "as §1"}, "[26]": {"test_system": "A. baumannii Ab-1", "assay": "MIC, broth microdilution", "format": "cell-based, Acinetobacter baumannii", "conditions": "MHB II, 10^6 CFU/ml, 37 °C, 24 h, triplicate", "how_it_was_run": "as §1"}, "[27]": {"test_system": "E. coli ESBL 1057.1", "assay": "Minimum bactericidal concentration", "format": "cell-based, Escherichia coli", "conditions": "lowest concentration reducing at least 99.9 % of growth, plated on LB, 37 °C, 24 h, triplicate"}, "[28]": {"test_system": "11 bacterial strains", "assay": "MBC, summary over all strains", "format": "cell-based", "conditions": "highest value over all strains, converted to molar", "how_it_was_run": "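The no-peptide growth well, serially diluted and plated, served as reference. Percent growth was calculated from CFU counts; MBC was the lowest concentration giving ≥99.9 % reduction (CLSI). Triplicate.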"}, "[29]": {"test_system": "Galleria mellonella larvae", "assay": "In vivo toxicity in Galleria mellonella larvae", "conditions": "G. mellonella larvae, 50 µg/larvae (10 μl of 5 mg/ml), 30 °C, N=10 per group", "how_it_was_run": "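Sixth-instar Galleria mellonella larvae (200–300 mg) were held in sawdust at 4 °C until use. Groups of ten were injected with 10 μl of test compound, colistin or 0.9 % NaCl saline control into the second rear proleg, then kept at 30 °C.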"}, "[30]": {"test_system": "S. aureus MRSA USA 300", "assay": "Minimum bactericidal concentration", "format": "cell-based, Staphylococcus aureus", "conditions": "lowest concentration reducing at least 99.9 % of growth, plated on LB, 37 °C, 24 h, triplicate"}, "[31]": {"test_system": "S. aureus ATCC 29,213", "assay": "MIC, broth microdilution", "format": "cell-based, Staphylococcus aureus", "conditions": "MHB II, 10^6 CFU/ml, 37 °C, 24 h, triplicate", "how_it_was_run": "as §1"}, "[32]": {"test_system": "11 bacterial strains (S. aureus, P. aeruginosa, A. baumannii, K. pneumoniae, E. coli)", "assay": "Antimicrobial activity screening, summary over groups of strains", "format": "cell-based", "conditions": "50 µg/ml screen"}}, "data": [{"smiles": "CC[C@H](C)[C@H](NC(=O)[C@H](CCCCN)NC(=O)[C@H](CCCCN)NC(=O)[C@H](Cc1ccccc1)NC(=O)[C@H](CC(C)C)NC(=O)[C@H](CCCCN)NC(=O)[C@@H](N)CCCCN)C(=O)N[C@@H](CC(C)C)C(=O)N[C@@H](CCCCN)C(=O)N[C@@H](Cc1ccccc1)C(=O)N[C@@H](CC(C)C)C(N)=O", "note": "[BP76]", "values": [{"measurement": "MIC", "setting": "[1]", "result": 50, "unit": "µg/mL"}, {"measurement": "MIC", "setting": "[2]", "result": 50, "unit": "µg/mL"}, {"measurement": "MIC", "setting": "[3]", "result": 25, "unit": "µg/mL"}, {"measurement": "MBC", "setting": "[4]", "result": 12.5, "unit": "µg/mL"}, {"measurement": "SBF index compared to BP607", "setting": "[5]", "result": "reduced SBF indices compared to BP607"}, {"measurement": "SBF index compared to BP607", "setting": "[6]", "result": "reduced SBF indices compared to BP607"}, {"measurement": "MBC", "setting": "[7]", "result": 6.25, "unit": "µg/mL"}, {"measurement": "MBC", "setting": "[8]", "result": 50, "unit": "µg/mL"}, {"measurement": "MIC", "setting": "[9]", "result": 12.5, "unit": "µg/mL"}, {"measurement": "MIC", "setting": "[10]", "result": 6.25, "unit": "µg/mL"}, {"measurement": "MBC", "setting": "[11]", "result": 12.5, "unit": "µg/mL"}, {"measurement": "MIC", "setting": "[12]", "result": 50, "unit": "µg/mL"}, {"measurement": "SBF index compared to BP607", "setting": "[13]", "result": "reduced SBF indices compared to BP607"}, {"measurement": "MBC", "setting": "[14]", "result": 25, "unit": "µg/mL"}, {"measurement": "MBC", "setting": "[15]", "result": 25, "unit": "µg/mL"}, {"measurement": "MIC", "setting": "[16]", "result": 6.25, "unit": "µg/mL"}, {"measurement": "SBF index compared to BP607", "setting": "[17]", "result": "reduced SBF indices compared to BP607"}, {"measurement": "bactericidal activity in time-kill assay", "setting": "[18]; 6 h", "result": "able to reduce growth to bactericidal level"}, {"measurement": "bactericidal activity in time-kill assay", "setting": "[18]; 24 h", "result": "not at 24 h"}, {"measurement": "production of biofilm", "setting": "[19]", "result": "reduced production of biofilm"}, {"measurement": "MIC", "setting": "[20]", "result": 6.25, "unit": "µg/mL"}, {"measurement": "remaining at 1 h, 333.33 µM", "setting": "[21]", "result": 15, "unit": "%"}, {"measurement": "MBC", "setting": "[22]", "result": 6.25, "unit": "µg/mL"}, {"measurement": "MBC", "setting": "[23]", "result": 50, "unit": "µg/mL"}, {"measurement": "MBC", "setting": "[24]", "result": 6.25, "unit": "µg/mL"}, {"measurement": "MIC", "setting": "[25]", "result": 12.5, "unit": "µg/mL"}, {"measurement": "MIC", "setting": "[26]", "result": 12.5, "unit": "µg/mL"}, {"measurement": "MBC", "setting": "[27]", "result": 12.5, "unit": "µg/mL"}, {"measurement": "highest MBC observed", "setting": "[28]", "result": 0.04, "unit": "mmol/L"}, {"measurement": "survival after 24h", "setting": "[29]", "result": 100, "unit": "%"}, {"measurement": "MBC", "setting": "[30]", "result": 50, "unit": "µg/mL"}, {"measurement": "MIC", "setting": "[31]", "result": 25, "unit": "µg/mL"}, {"measurement": "growth inhibition of all the strains", "setting": "[32]; all strains, Gram-negative and Gram-positive", "result": "≈ 90%"}]}, {"smiles": "CC[C@H](C)[C@H](NC(=O)[C@H](CCCCN)NC(=O)[C@H](CCCCN)NC(=O)[C@H](Cc1ccccc1)NC(=O)[C@H](CC(C)C)NC(=O)[C@H](CCCCN)NC(=O)[C@H](CCCCN)NS(=O)(=O)c1ccc(C)cc1)C(=O)N[C@@H](CC(C)C)C(=O)N[C@@H](CCCCN)C(=O)N[C@@H](CCCCN)C(=O)N[C@@H](CC(C)C)C(N)=O", "note": "[BP125]", "values": [{"measurement": "growth inhibition in all strains except both K. pneumoniae and E. coli ATCC 25,922", "setting": "[32]", "result": "≥ 83", "unit": "%"}]}]}
